Experiments:
[1] = test system: Cryptosporidium parvum; experiment: Binding affinity to Cryptosporidium parvum recombinant H6-NBD1 of ABC3 transporter expressed in Escherichia coli BL21(DE3) assessed as intrinsic fluorescence quenching at 100 uM relative to control
Outline: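 His6-tagged NBD1 purified on Ni-NTA, dialyzed against 50 mM Tris pH 7.3/100 mM KCl/0.02% HECAMEG/20% glycerol. Protein 0.25–0.5 μM in 50 mM Tris pH 7.3, 100 mM KCl, 0.02% HECAMEG; compounds 100 μM from DMSO stocks (≤2.5% DMSO), 30 min at 20 ± 2 °C. Excitation 295 nm, emission 328 nm; % of dialysis-buffer/solvent control; triplicates, 3 separate experiments.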

[2] = Inhibition of Cryptosporidium parvum recombinant H6-NBD1 of ABC3 transporter ATPase activity expressed in Escherichia coli BL21(DE3) after 10 mins
Outline: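 Purified His6-NBD1 (2.5 μM final) incubated 10 min at 37 °C in 50 mM Tris pH 7.3, 100 mM KCl, 4 mM MgCl2, 0.02% HECAMEG with serially diluted compounds at various ATP concentrations. Reaction products quantified in triplicate by reverse-phase HPLC, detection at 254 nm; inhibition type and Ki by non-linear regression.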

For CC(C)(C)OC(=O)NCCCn1ccc(=O)c2c1ncn2Cc1ccccc1, the Activity [1] was 96.1% and the Ki ([2]; read-out: Ki) was 539 µM.

Cc1nc(Cn2ncc3c2C(=O)C=CC3=O)cs1 gave an Activity [1] of 21.6% and a Ki ([2]; read-out: Ki) of 116 µM.

For CCOC(=O)C(C)n1ccc(=O)c2c1ncn2Cc1ccccc1 (racemic), the Activity [1] was 69.3% and the Ki ([2]; read-out: Ki) was 232 µM.

Molecule Nc1ncnc2c1ncn2[C@@H]1O[C@H](COP(=O)(O)OP(=O)(O)OP(=O)(O)O)[C@H]2OC3(O[C@H]21)C([N+](=O)[O-])=CC(=[N+]([O-])[O-])C=C3[N+](=O)[O-] (some centres undefined) [TNP-ATP] has an Activity [1] of 33.1% and a Ki ([2]; read-out: Ki) of 36.6 µM.

For CC(C)(C)OC(=O)NCCCCCCn1ccc(=O)c2c1ncn2Cc1ccccc1, the Activity [1] was 60.8% and the Ki [2] was “Not Active”.

CC(=O)[C@H]1CC[C@H]2[C@@H]3CCC4=CC(=O)CC[C@]4(C)[C@H]3CC[C@]12C showed an Activity [1] of 71.7%.

With CCOC(=O)CCCn1ccc(=O)c2c1ncn2Cc1ccccc1 the Activity [1] was 80.1%.

CCOC(=O)Cn1ccc(=O)c2c1ncn2Cc1ccccc1 showed an Activity [1] of 85.5%.

O=C1C=CC(=O)c2c1cnn2Cc1ccccc1 showed an Activity [1] of 22.9%.
